Experiment [1] has as its system West Nile virus. In words: Inhibition of West Nile virus NS2B-NS3 protease at 60 uM using Mca-KKR-GDap(DNP)AK-NH2 as substrate measured every 30 secs for 20 mins by FRET assay.
Experiment [2] in a line: Inhibition of West Nile virus NS2B-NS3 protease using Mca-KKR-GDap(DNP)AK-NH2 as substrate measured every 30 secs for 20 mins by FRET assay. A digest of the protocol:
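FRET read-out: protease cleavage of a peptide carrying a fluorophore and a quencher on either side of the cleavage site raises fluorescence in proportion to enzyme activity. IC50 is taken as the inhibitor concentration that lowers enzymatic activity by 50%.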

For experiment [3], the system named is West Nile virus. In words: Mixed inhibition of West Nile virus NS2B-NS3 protease using Mca-KKR-GDap(DNP)AK-NH2 as substrate measured every 30 secs for 10 mins by Lineweaver-burk plot analysis.
The test system of experiment [4] is West Nile virus. In words: Inhibition of West Nile virus NS2B-NS3 protease using Mca-KKR-GDap(DNP)AK-NH2 as substrate measured every 30 secs for 5 mins in presence of Brij35 by FRET assay. A digest of the protocol: (§1)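 Aggregation counter-screen run in the FRET protease assay, with inhibition followed across a range of detergent concentrations (0-0.2 %) of CHAPS and of Brij35.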

In experiment [5] the test system is West Nile virus. In words: Inhibition of West Nile virus NS2B-NS3 protease using Mca-KKR-GDap(DNP)AK-NH2 as substrate measured every 30 secs for 5 mins in presence of CHAPS by FRET assay. A digest of the protocol: as §1

Consider 13 compounds from ChEMBL document CHEMBL4261588, “Breathing new life into West Nile virus therapeutics; discovery and study of zafirlukast as an NS2B-NS3 protease inhibitor” (Eur J Med Chem, 2018).

The source made the active and inactive calls. No cut-off for these calls is given here.

In the case of `CCOC(=O)Nc1ccc2c(c1)c(Cc1ccc(C(=O)NS(=O)(=O)c3ccccc3C)cc1OC)cn2C`, the inhibition (usually how much of the control response was suppressed) in the experiment on West Nile virus [1] amounted to 12%.
Same read-out and setting: in the case of `Cc1ccccc1S(=O)(=O)NC(=O)c1ccc(Cc2cn(C)c3ccc(NC(=O)OC4CCCC4)cc23)cc1` it was 64%; in that of `COc1cc(C(=O)NS(=O)(=O)c2ccccc2)ccc1Cc1cn(C)c2ccc(NC(=O)OC3CCCC3)cc12`, 81%.
Still for that read-out and setting: then `COc1cc(C(=O)NS(=O)(=O)c2ccccc2C)ccc1Cc1cn(C)c2ccc(NC(=O)CC3CCCC3)cc12`, with 33%; and `Cc1ccccc1S(=O)(=O)NC(=O)c1ccc(NC(=O)OC2CCCC2)cc1`, with 4%.
Compound `COc1cc(C(=O)NS(=O)(=O)c2ccccc2C)ccc1Cc1cn(C)c2ccc(NC(=O)Oc3ccccc3)cc12` showed an inhibition in the experiment with West Nile virus [1] of 92%. Further, in experiment [2], inhibition was half-maximal at 22 µM (IC50).
As to `COc1cc(C(=O)NS(=O)(=O)c2ccccc2C)ccc1Cc1cccc(NC(=O)OC2CCCC2)c1`, the inhibition with West Nile virus [1] turned out to be 30%.
On the same count and under the same terms, in the case of `COc1cc(C(=O)NCc2ccccc2)ccc1Cc1cn(C)c2ccc(NC(=O)OC3CCCC3)cc12` it was 5%; in that of `Cn1ccc2cc(NC(=O)OC3CCCC3)ccc21`, 6%; in that of `COC(=O)c1ccc(Cn2ccc3cc(NC(=O)OC4CCCC4)ccc32)c(OC)c1`, 5%.
The same measure, in the same setting: then `COc1cc(C(=O)NS(=O)(=O)c2ccccc2C)ccc1Cn1ccc2cc(NC(=O)OC3CCCC3)ccc21`, with 79%.
On to `COc1cc(C(=O)NS(=O)(=O)c2ccccc2C)ccc1Cc1cn(C)c2ccc(NC(=O)OC3CCCC3)cc12` [ZAFIRLUKAST], for which the half-inhibitory concentration (IC50) – broadly, the concentration that gives 50% inhibition – in experiment [2] was 32 µM. Moreover, the inhibition entry in the experiment on West Nile virus [3], in the experiment on West Nile virus [4] and with West Nile virus [5] was “Active” each time.
Regarding `COC(=O)c1ccc(Cc2cn(C)c3ccc(NC(=O)OC4CCCC4)cc23)c(OC)c1`, in the experiment with West Nile virus [1], the inhibition came out at 12%.
